Reference: PubChem BioAssay AID624368 (Broad Institute, 2012)
Calls of active or inactive are those of the source.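 Rule for the calls: active = viability drop with AC50 at most twice the sample's highest valid dose; inconclusive = flat curve with moderate loss, or a poor fit; inactive = the rest.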

Experiments:
[1] = test system: A375 viability, CellTiter-Glo ATP luminescence, 24 h; experiment: viability of MITF-independent A375 cells – cell-based, CellTiter-Glo luminescence, dry powder, set 5, counter-screen for MITF inhibitor project, dose response (AID 624368)
How it was run: (§1)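 Detection: ATP luminescence, CellTiter-Glo / Material: MITF-independent A375 melanoma cells / Incubation: 24 h compound exposure, 37 °C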

[2] = as above; settings: A375 viability, CellTiter-Glo ATP luminescence, 24 h; at 35 µM (top of the series)
How it was run: as §1

SMILES | AC50 [1] | activity change, negative = cytotoxicity [2]
CN1CCN(C2=C(NC(=O)c3ccc(Br)cc3)C(=O)c3ccccc3C2=O)CC1 | 32.2 µM | 
CCN1CCN(C2=C(NS(=O)(=O)c3ccc(Br)cc3)C(=O)c3ccccc3C2=O)CC1 |  | 8.86% (inactive)
CCN(CC)CCNC1=C(Nc2ccccc2)C(=O)c2ccccc2C1=O | > 70 µM (inactive) | 
Cc1ccc(C(=O)NC2=C(c3ccccc3)C(=O)c3ccccc3C2=O)o1 | 32 µM | 
O=C(NC1=C(N2CCOCC2)C(=O)c2ccccc2C1=O)c1ccc(Br)cc1 | > 70 µM (inactive) | 
O=C1C=C(NS(=O)(=O)c2ccccc2)C(=O)c2ccccc21 | > 70 µM (inactive) | 
NC1=C(NS(=O)(=O)c2ccccc2)C(=O)c2ccccc2C1=O | > 70 µM (inactive) | 
O=C1C(Nc2ccccc2)=C(N2CCCCC2)C(=O)c2ccccc21 | > 70 µM (inactive) | 
NC1=C(NC(=O)c2ccccc2)C(=O)c2ccccc2C1=O | > 70 µM (inactive) | 
CCN1CCN(C2=C(NS(=O)(=O)c3ccc(Br)s3)C(=O)c3ccccc3C2=O)CC1 | > 70 µM (inactive) | 
O=C1C(NS(=O)(=O)c2cccs2)=C(N2CCCCC2)C(=O)c2ccccc21 | > 70 µM (inactive) | 
COC1=C(NS(=O)(=O)c2ccc(Br)cc2)C(=O)c2ccccc2C1=O | > 70 µM (inactive) | 
Cc1nc2ccccc2n1/N=C/c1ccc([N+](=O)[O-])s1 | > 70 µM (inactive) | 
CN1CCN(C2=C(Nc3ccccc3)C(=O)c3ccccc3C2=O)CC1 | > 70 µM (inactive) | 
O=C1C(NS(=O)(=O)c2ccccc2)=C(N2CCCCC2)C(=O)c2ccccc21 |  | 0.773% (inactive)
O=C1C=C(Nc2ccccc2)C(=O)c2ccccc21 | > 70 µM (inactive) | 
C=CCNC1=C(Cl)C(=O)c2ccccc2C1=O | > 70 µM (inactive) | 
O=C(CNc1cccc2ccccc12)N/N=C/c1ccc([N+](=O)[O-])o1 | > 70 µM (inactive) | 
COc1ccc(S(=O)(=O)N(C(C)=O)c2ccc(OC(C)=O)c3ccccc23)cc1[N+](=O)[O-] | > 70 µM (inactive) | 
NC1=C(NS(=O)(=O)c2ccc(Br)cc2)C(=O)c2ccccc2C1=O | > 70 µM (inactive) | 
O=C(NC1=C(N2CCCCC2)C(=O)c2ccccc2C1=O)c1ccc(Br)cc1 | > 70 µM (inactive) | 
NC1=CC(=O)c2ccccc2C1=O | > 70 µM (inactive) | 
NC1=C(NS(=O)(=O)c2ccc(Br)s2)C(=O)c2ccccc2C1=O |  | 3.75% (inactive)
O=C1C(NS(=O)(=O)c2ccccc2)=C(N2CCOCC2)C(=O)c2ccccc21 |  | -1.41% (inactive)
O=C1C(NS(=O)(=O)c2ccc(Br)s2)=C(N2CCCCC2)C(=O)c2ccccc21 | > 70 µM (inactive) | 
O=C1C(Nc2ccccc2)=C(NS(=O)(=O)c2ccccc2[N+](=O)[O-])C(=O)c2ccccc21 |  | -2.72% (inactive)

SMILES | AC50 [1] | activity change, negative = cytotoxicity [2]
O=C1C=C(NS(=O)(=O)c2ccc(Br)cc2)C(=O)c2ccccc21 |  | 2.29% (inactive)
O=C1C(NS(=O)(=O)c2ccc(Br)s2)=C(N2CCOCC2)C(=O)c2ccccc21 | > 70 µM (inactive) | 
CCN(CC)CCCNC1=C(Nc2ccccc2)C(=O)c2ccccc2C1=O | > 70 µM (inactive) | 
C[C@@H](NC1=C(Nc2ccccc2)C(=O)c2ccccc2C1=O)c1ccccc1 | > 70 µM (inactive) | 
CN1CCN(C2=C(NS(=O)(=O)c3ccc(Br)s3)C(=O)c3ccccc3C2=O)CC1 | > 70 µM (inactive) | 
CC1CCN(CC(CS(=O)(=O)c2ccc([N+](=O)[O-])cc2)N2CCC(C)CC2)CC1 (configuration not stated) | > 70 µM (inactive) | 
O=C1C(Nc2ccccc2)=C(N2CCOCC2)C(=O)c2ccccc21 | > 70 µM (inactive) | 
C=CCNC1=C(N(C)C(C)=O)C(=O)c2ccccc2C1=O | 23 µM | 
O=C1C(Nc2ccccc2)=C(N2CCSCC2)C(=O)c2ccccc21 | > 70 µM (inactive) | 
NC1=C(NS(=O)(=O)c2cccs2)C(=O)c2ccccc2C1=O | > 70 µM (inactive) | 
COC1=C(Nc2ccccc2)C(=O)c2ccccc2C1=O | > 70 µM (inactive) | 
O=C1C(NS(=O)(=O)c2cccs2)=C(c2ccccc2)C(=O)c2ccccc21 | > 70 µM (inactive) | 
NC1=C(c2ccc(OC(F)(F)F)cc2)C(=O)c2ccccc2C1=O |  | -3.65% (inactive)
O=C1C(Nc2ccccc2)=C(c2ccccc2)C(=O)c2ccccc21 | > 70 µM (inactive) | 
O=C1C(NS(=O)(=O)c2ccc(Br)s2)=C(N2CCSCC2)C(=O)c2ccccc21 | > 70 µM (inactive) | 
O=C1C(NS(=O)(=O)c2ccccc2)=C(c2ccccc2)C(=O)c2ccccc21 | > 70 µM (inactive) | 
NC1=C(c2ccccc2)C(=O)c2ccccc2C1=O | > 70 µM (inactive) | 
COC1=C(NS(=O)(=O)c2ccccc2)C(=O)c2ccccc2C1=O | > 70 µM (inactive) | 
CC(=O)N(C)C1=C(N2CCN(C)CC2)C(=O)c2ccccc2C1=O | 24.3 µM | 
CNC1=CC(=O)c2ccccc2C1=O |  | 3.5% (inactive)
COC1=C(NS(=O)(=O)c2cccs2)C(=O)c2ccccc2C1=O | > 70 µM (inactive) | 
O=C(NC1=C(c2ccccc2)C(=O)c2ccccc2C1=O)c1ccco1 | 29.1 µM | 
CCN1CCN(C2=C(NC(=O)c3ccc(Br)cc3)C(=O)c3ccccc3C2=O)CC1 | 28 µM | 
O=C1C=C(NS(=O)(=O)c2cccs2)C(=O)c2ccccc21 | > 70 µM (inactive) | 
C=CCNC1=C(Nc2ccccc2)C(=O)c2ccccc2C1=O | > 70 µM (inactive) | 
O=C(NC1=C(N2CCSCC2)C(=O)c2ccccc2C1=O)c1ccc(Br)cc1 | > 70 µM (inactive) | 
